According to the RNAGym collection of RNA variant scans (doi:10.1126/science.aae0568):
Variants at the floor of the assay were thinned out.

B1: tRNA (parent)
chain: GUUCCGUUGGCGUAAUGGUAACGCGUCUCCCUCCUAAGGAGAAGACUGCGGGUUCGAGUCCCGUACGGAACG

Variants of: B1
Assay: yeast fitness relative to wild type (ratio to wild type); higher = fitter; tRNA-Arg(CCU), competitive growth, 37 C, YPD
How it was run: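 The tRNA-Arg(CCU) gene variants were made by chemical synthesis with a 3% per-site mutation rate at 69 sites and inserted at the native genomic locus of Saccharomyces cerevisiae. After pooling, the strains were competed in YPD at 37°C for 24 hours in six parallel replicates. Gene amplicons from the start population and each end population were read by 100-nucleotide paired-end sequencing, and Darwinian fitness relative to wild type was taken from genotype frequency changes. Genotypes needed ≥ 100 starting reads, and estimates < 0.5 were set to 0.5.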

Q: Which yeast fitness does the source give for C5U C22G A65G here?
A: 0.588

Q: With C5U C22G C29A as the variant, how does the yeast fitness read?
A: 0.585

Q: With C5U C22G C29A A45U G58C as the variant, how does the yeast fitness read?
A: ≤ 0.5

Q: For C5U C22G C29G A69U, which yeast fitness is on record?
A: ≤ 0.5

Q: With C5U C22G C31G U54G as the variant, how does the yeast fitness read?
A: ≤ 0.5

Q: Which yeast fitness does the source give for C5U C22G C46A C60G here?
A: ≤ 0.5

Q: With C5U C22U A37C C55A A69U as the variant, how does the yeast fitness read?
A: ≤ 0.5

Q: Which yeast fitness does the source give for C5U C22U C27G A65U here?
A: ≤ 0.5

Q: For C5U C22U C27U A42G C55A C60A A70U, which yeast fitness is on record?
A: 0.57

Q: For C5U C22U C27U C33U, which yeast fitness is on record?
A: ≤ 0.5

Q: With C5U C22U C30G C55U as the variant, how does the yeast fitness read?
A: ≤ 0.5

Q: Which yeast fitness does the source give for C5U C22U C33U C49U C62G here?
A: ≤ 0.5

Q: With C5U C22U C33U G67A as the variant, how does the yeast fitness read?
A: ≤ 0.5

Q: For C5U C22U C34A A42U G44C C61A, which yeast fitness is on record?
A: ≤ 0.5

Q: For C5U C22U G52A U53C U59G C61G C62U, which yeast fitness is on record?
A: ≤ 0.5

Q: For C5U C24A G39C A70C, which yeast fitness is on record?
A: ≤ 0.5

Q: With C5U C24A U26C A40G G56A as the variant, how does the yeast fitness read?
A: ≤ 0.5

Q: Which yeast fitness does the source give for C5U C24A U32C here?
A: 0.565

Q: With C5U C24G A43C A45U G52A as the variant, how does the yeast fitness read?
A: ≤ 0.5

Q: With C5U C24G C62G G68C as the variant, how does the yeast fitness read?
A: ≤ 0.5

Q: For C5U C24U, which yeast fitness is on record?
A: 0.99

Q: With C5U C24U A36G as the variant, how does the yeast fitness read?
A: 0.791

Q: Which yeast fitness does the source give for C5U C24U A36G C46A U47C C55A G67A here?
A: ≤ 0.5

Q: For C5U C24U A40C, which yeast fitness is on record?
A: 0.634

Q: Which yeast fitness does the source give for C5U C24U A40G here?
A: 0.637

Q: With C5U C24U C33U G44C G68A as the variant, how does the yeast fitness read?
A: ≤ 0.5

Q: Which yeast fitness does the source give for C5U C24U G41C A70C here?
A: ≤ 0.5

Q: Which yeast fitness does the source give for C5U C24U G44C here?
A: 0.528

Q: Which yeast fitness does the source give for C5U C24U G52U C55A here?
A: ≤ 0.5

Q: Which yeast fitness does the source give for C5U C27A A42U C49G here?
A: 0.763

Q: Which yeast fitness does the source give for C5U C27A C33G A45C G50C G58A here?
A: 0.514

Q: With C5U C27A C61U as the variant, how does the yeast fitness read?
A: 0.589

Q: Which yeast fitness does the source give for C5U C27G C33G A42C U64A here?
A: ≤ 0.5

Q: With C5U C27G C46U as the variant, how does the yeast fitness read?
A: 0.753

Q: For C5U C27U A45U C60G, which yeast fitness is on record?
A: ≤ 0.5

Q: For C5U C27U C34U G44A, which yeast fitness is on record?
A: 0.547

Q: Which yeast fitness does the source give for C5U C27U G58A C60G here?
A: ≤ 0.5

Q: With C5U C29A A37U G38A as the variant, how does the yeast fitness read?
A: ≤ 0.5

Q: With C5U C29A C31A U54A as the variant, how does the yeast fitness read?
A: ≤ 0.5

Q: Which yeast fitness does the source give for C5U C29A C62A here?
A: ≤ 0.5

Q: Which yeast fitness does the source give for C5U C29A G39C G50A G63A A69C here?
A: ≤ 0.5

Q: With C5U C29A G39C G63A U64C A69C as the variant, how does the yeast fitness read?
A: ≤ 0.5

Q: For C5U C29G, which yeast fitness is on record?
A: 0.64

Q: For C5U C30A, which yeast fitness is on record?
A: 0.889

Q: Which yeast fitness does the source give for C5U C30A U53A C62U here?
A: 0.659

Q: Which yeast fitness does the source give for C5U C30G A36U G51A G52A here?
A: 0.524

Q: With C5U C30G C55G as the variant, how does the yeast fitness read?
A: ≤ 0.5

Q: With C5U C30G C61A as the variant, how does the yeast fitness read?
A: ≤ 0.5

Q: Which yeast fitness does the source give for C5U C30G U64A here?
A: 0.578

Q: With C5U C31A as the variant, how does the yeast fitness read?
A: 0.688

Q: Which yeast fitness does the source give for C5U C31A A40G here?
A: 0.743

Q: Which yeast fitness does the source give for C5U C31A A45C here?
A: 0.681

Q: With C5U C31A C34U A43G as the variant, how does the yeast fitness read?
A: 0.77

Q: With C5U C31A U32C A37C G50C A69C as the variant, how does the yeast fitness read?
A: 0.731

Q: For C5U C31G C33U, which yeast fitness is on record?
A: 0.522

Q: For C5U C31G C49U C61G, which yeast fitness is on record?
A: ≤ 0.5

Q: For C5U C31U, which yeast fitness is on record?
A: 1.03

Q: Which yeast fitness does the source give for C5U C31U C61G here?
A: 0.549

Q: With C5U C31U G50A C55G as the variant, how does the yeast fitness read?
A: 0.57

Q: With C5U C33A as the variant, how does the yeast fitness read?
A: 0.737

Q: Which yeast fitness does the source give for C5U C33A A36C A37C A43G A70U here?
A: ≤ 0.5

Q: With C5U C33G as the variant, how does the yeast fitness read?
A: 0.777

Q: With C5U C33G G56C A69U as the variant, how does the yeast fitness read?
A: ≤ 0.5

Q: For C5U C33U A45G C61U, which yeast fitness is on record?
A: ≤ 0.5

Q: For C5U C33U A65G, which yeast fitness is on record?
A: 0.63

Q: For C5U C34A, which yeast fitness is on record?
A: 0.631

Q: For C5U C34A A57G, which yeast fitness is on record?
A: ≤ 0.5

Q: Which yeast fitness does the source give for C5U C34A G38C A70C here?
A: 0.608

Q: With C5U C34A G50A U59G C62A as the variant, how does the yeast fitness read?
A: ≤ 0.5

Q: Which yeast fitness does the source give for C5U C34G C61U C66U here?
A: ≤ 0.5

Q: Which yeast fitness does the source give for C5U C34G U64A here?
A: ≤ 0.5

Q: Which yeast fitness does the source give for C5U C34U C55G here?
A: ≤ 0.5

Q: With C5U C46A C55G C66U A69U as the variant, how does the yeast fitness read?
A: ≤ 0.5

Q: With C5U C46U G50C C61U as the variant, how does the yeast fitness read?
A: ≤ 0.5

Q: For C5U C49A C60G, which yeast fitness is on record?
A: 0.754

Q: With C5U C49G as the variant, how does the yeast fitness read?
A: 0.919

Q: Which yeast fitness does the source give for C5U C55A here?
A: 0.668

Q: Which yeast fitness does the source give for C5U C55G C61A here?
A: ≤ 0.5

Q: For C5U C55G C66U A69U, which yeast fitness is on record?
A: ≤ 0.5

Q: Which yeast fitness does the source give for C5U C61A here?
A: 0.612

Q: With C5U C66A as the variant, how does the yeast fitness read?
A: 0.729

Q: Which yeast fitness does the source give for C5U C66G here?
A: 0.779

Q: For C5U G6A, which yeast fitness is on record?
A: 0.884
